ChEMBL document CHEMBL4311975, “Exploration of the antibiotic potentiating activity of indolglyoxylpolyamines” (Eur J Med Chem, 2019)
Values after ≈ are worked out from the molar mass of the structure shown.

Key:
Staphylococcus aureus = assay: Antibacterial activity against Staphylococcus aureus ATCC 25923 assessed as growth inhibition incubated for 18 hrs by broth dilution method; assay type: functional; conditions: ATCC 25923, 18 h
In short: (§1)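 Broth microdilution following CA-SFM recommendations. Inoculum was 10^5 CFU in Mueller-Hinton broth with two-fold serial drug dilutions. Plates were incubated 18 h at 37 °C. MIC was the lowest concentration giving complete inhibition of visible growth. Values are means, n = 3.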

[1] = system: Staphylococcus intermedius; assay: Antibacterial activity against Staphylococcus intermedius 1051997 assessed as growth inhibition incubated for 18 hrs by broth dilution method; assay type: functional; conditions: Staphylococcus intermedius, 1051997, 18 h; in short: as §1
Pseudomonas aeruginosa [2] = assay: Antibacterial activity against Pseudomonas aeruginosa ATCC 27853 assessed as growth inhibition incubated for 18 hrs by broth dilution method; assay type: functional; in short: as §1
Escherichia coli = assay: Antibacterial activity against Escherichia coli ATCC 25922 assessed as growth inhibition incubated for 18 hrs by broth dilution method; assay type: functional; in short: as §1
Klebsiella pneumoniae = assay: Antibacterial activity against Klebsiella pneumoniae ATCC 700603 assessed as growth inhibition incubated for 18 hrs by resazurin dye based assay; assay type: functional
In short: (§2)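 Overnight cultures were diluted 40-fold in MHB and grown 1.5–2 h at 37 °C to mid-log phase. Cells were added at 5×10^5 CFU/mL final to two-fold compound dilutions (0.008–32 μg/mL final), in duplicate, for 18 h at 37 °C. Resazurin (0.001% final) was added for 2 h and MIC read by eye. Means, n = 2.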

Acinetobacter baumannii = assay: Antibacterial activity against Acinetobacter baumannii ATCC 19606 assessed as growth inhibition incubated for 18 hrs by resazurin dye based assay; assay type: functional; conditions: ATCC 19606 = CIP 70.34 = JCM 6841, 18 h; in short: as §2
Candida albicans = assay: Antifungal activity against Candida albicans ATCC 90028 assessed as growth inhibition incubated for 36 hrs by resazurin dye based assay; assay type: functional; conditions: ATCC 90028, 36 h
In short: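 Yeast was grown 3 days on YPD agar at 30 °C. Colonies were suspended and diluted in YNB broth to 2.5×10^3 CFU/mL, then added to two-fold compound dilutions (0.008–32 μg/mL final), in duplicate. Plates stood 36 h at 35 °C without shaking. Means, n = 2.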

Cryptococcus neoformans = assay: Antifungal activity against Cryptococcus neoformans ATCC 208821 assessed as growth inhibition incubated for 36 hrs by resazurin dye based assay; assay type: functional; conditions: ATCC 208821, 36 h
In short: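 Cryptococcus was grown 3 days on YPD agar at 30 °C, suspended, and diluted in YNB broth to 2.5×10^3 CFU/mL. Cells were exposed to 0.008–32 μg/mL compound (final), in duplicate, for 36 h at 35 °C without shaking. Resazurin (0.006% final) was added for a further 3 h. MIC was read from absorbance at OD570–600. Means, n = 2.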

Pseudomonas aeruginosa [3] = assay: Potentiation of doxycycline-induced antibacterial activity against Pseudomonas aeruginosa ATCC 27853 assessed as concentration required to restore 2 ug/ml doxycycline activity measured after 18 hrs; assay type: functional
In short: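 Inoculum was 5×10^5 CFU in MHB with two-fold serial dilutions of adjuvant plus fixed doxycycline at 2 μg/mL. […] Repeated independently in triplicate.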

L6 = assay: Cytotoxicity against rat L6 cells measured after 72 hrs by alamar blue assay; assay type: cell-based; conditions: L6, 72 h
In short: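 Rat L6 myoblasts, 4×10^4/well in RPMI 1640 with L-glutamine and 10% FBS, received seven 3-fold dilutions (90 to 0.123 μg/mL) for 72 h. Alamar Blue was added for 2 h and fluorescence read at ex 536/em 588 nm. Podophyllotoxin served as reference. Means, n = 2.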

[4] = Cytotoxicity against human HEK293 cells measured after 20 hrs by resazurin dye based fluorescence assay; assay type: cell-based
In short: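 HEK293 cells, 5,000/well in DMEM with 10% FBS, were exposed to compound for 20 h at 37 °C, 5% CO2. Resazurin (100 μM final) was added for 3 h, then fluorescence read at ex 560/em 590. Signal was normalised to tamoxifen (74 μg/mL, 0%) and untreated growth (100%), and CC50 came from dose-response fitting. Top dose 32 μg/mL. Means, n = 2.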

[5] = Hemolytic activity against Sprague-Dawley rat RBC assessed as release of hemoglobin at 50 uM incubated for 1 hr relative to control; assay type: ADME, cell-based, Erythrocyte; conditions: red blood cells (erythrocytes), read-out: Activity
In short: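 Fresh Sprague-Dawley rat erythrocytes were washed in saline and resuspended at 2% v/v. Cells were incubated with compound in DMSO/PBS for 1 h at 37 °C, then centrifuged at 200 g, and supernatant absorbance read at 540 nm. Results were normalised to DMSO/PBS (0%) and 0.1% Triton X-100 (100%). Single-point testing used 50 μM; HC50 came from 10-point curves. Means of three experiments.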

[6] = Klebsiella pneumoniae, 700603, 18 h

Row | MIC (Staphylococcus aureus) [µM] | MIC [1] [µM] | MIC (Pseudomonas aeruginosa [2]; ATCC 27853, 18 h) [µM] | MIC (Escherichia coli; ATCC 25922, 18 h) [µM] | MIC (Klebsiella pneumoniae; [6]) [µM] | MIC (Acinetobacter baumannii) [µM] | MIC (Candida albicans) [µM] | MIC (Cryptococcus neoformans) [µM] | Molecule | Activity (Pseudomonas aeruginosa [3]) [µM] | IC50 (L6) [µM] | CC50 at 20 h [4] [µM] | hemolysis at 1 h, 50 µM [5] [%] | MIC (Pseudomonas aeruginosa [2]) [µM] | MIC (Escherichia coli) [µM] | MIC (Klebsiella pneumoniae) [mg/L]
1 | 25 | 50 | 200 | 200 | > 39.6 | > 39.6 | > 39.6 | 9.9 | O=C(NCCCNCCCCNCCCNC(=O)C(=O)c1c[nH]c2ccc(F)cc12)C(=O)c1c[nH]c2ccc(F)cc12.O=C(O)C(F)(F)F.O=C(O)C(F)(F)F | 12.5 | 71.1 | > 39.6 | 0 |  |  | 
2 | > 100 | > 100 | > 100 | > 100 | > 38.4 | > 38.4 | > 38.4 | 19.2 (≈ 11.6 µg/mL) | COc1ccc2c(C(=O)C(=O)NCCCNCCCCNCCCNC(=O)C(=O)c3c[nH]c4cc(OC)ccc34)c[nH]c2c1 | 50 | 54 | > 38.4 | 0 |  |  | 
3 | 50 |  | 200 | 200 | > 38.1 | > 38.1 | > 38.1 | 19.1 | O=C(NCCCNCCCCNCCCNC(=O)C(=O)c1c[nH]c2c(Cl)cccc12)C(=O)c1c[nH]c2c(Cl)cccc12.O=C(O)C(F)(F)F.O=C(O)C(F)(F)F | 25 | 7.47 | 31.6 | 1.1 |  |  | 
4 | > 100 | > 100 | > 100 | > 100 | > 41.4 | > 41.4 | > 41.4 | 10.3 (≈ 5.61 µg/mL) | O=C(NCCCNCCCCNCCCNC(=O)C(=O)c1c[nH]c2ccccc12)C(=O)c1c[nH]c2ccccc12 | >50 | 60 | > 41.5 | 0 |  |  | 
5 | 25 | > 200 | 100 | 200 | > 40 | > 40 | > 40 | 10 | Cc1ccc2[nH]cc(C(=O)C(=O)NCCCNCCCCNCCCNC(=O)C(=O)c3c[nH]c4ccc(C)cc34)c2c1.O=C(O)C(F)(F)F.O=C(O)C(F)(F)F | 6.25 | 63.8 | > 40 | 0.3 |  |  | 
6 |  |  |  |  |  |  |  |  | COLISTIN |  |  |  |  | 1 | 2 | 0.25
7 | 25 | > 200 | 200 | 200 | > 36 | > 36 | > 36 | 9 | COC(=O)c1cccc2c(C(=O)C(=O)NCCCNCCCCNCCCNC(=O)C(=O)c3c[nH]c4c(C(=O)OC)cccc34)c[nH]c12.O=C(O)C(F)(F)F.O=C(O)C(F)(F)F | 6.25 | 34.4 | 3.78 | 15 |  |  | 
8 | > 70 | 35 (≈ 20.3 µg/mL) | 140 (≈ 81.3 µg/mL) | 100 (≈ 58.1 µg/mL) | > 55.1 | > 55.1 | > 55.1 | > 55.1 | O=C(NCCCNCCCCNCCCNC(=O)C(=O)c1c[nH]c2cccc(F)c12)C(=O)c1c[nH]c2cccc(F)c12 | 35 | 167 | > 55 | 0.3 |  |  | 
9 | 100 | 6.25 | 200 | 200 | > 36 | > 36 | > 36 | > 36 | COC(=O)c1ccc2[nH]cc(C(=O)C(=O)NCCCNCCCCNCCCNC(=O)C(=O)c3c[nH]c4ccc(C(=O)OC)cc34)c2c1.O=C(O)C(F)(F)F.O=C(O)C(F)(F)F | 25 | 41.8 | > 36 | 0 |  |  | 
